Source: PubChem BioAssay
Only some compounds are listed: those with a hit (about 3.7% of all), similar ones and a draw of the others.
KCNK3 inh: human KCNK3 channel inhibition, primary screen; CHO-KCNK3 thallium flux, FluxOR fluorescence; active compounds read low; O14649; 340,000 tested, 0.84% active; AID 602410; B-score at 10 µM;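 active = B-score under library mean minus 4 SD, starting fluorescence ratio at most library mean plus 5 SD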;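 also: more negative B-score means stronger inhibition of thallium flux through KCNK3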
KCNK9 block: inhibitors of human KCNK9 two-pore domain potassium channel | HEK293 KCNK9, FluxOR thallium flux fluorescence; active compounds read low | 310,000 tested, 1.2% active | B-score at 10 µM | Q9NPC2;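 active = ratio B-score over 3 SD below the library mean, with starting fluorescence within 5 SD of its mean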;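 also: negative B-score means less thallium flux so channel inhibition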
KCNQ1 pot: human KCNQ1 channel potentiation or activation | B-score at 10 µM | AID 2648 | CHO-K1 KCNQ1, thallium flux FluxOR fluorescence; active compounds read high | 310,000 tested, 0.35% active | P51787;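 active = fluorescence ratio B-score, a plate-corrected score, at least three library SD, with initial intensity B-score within 5 SD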
Target sequence (P51787 whole entry, looked up): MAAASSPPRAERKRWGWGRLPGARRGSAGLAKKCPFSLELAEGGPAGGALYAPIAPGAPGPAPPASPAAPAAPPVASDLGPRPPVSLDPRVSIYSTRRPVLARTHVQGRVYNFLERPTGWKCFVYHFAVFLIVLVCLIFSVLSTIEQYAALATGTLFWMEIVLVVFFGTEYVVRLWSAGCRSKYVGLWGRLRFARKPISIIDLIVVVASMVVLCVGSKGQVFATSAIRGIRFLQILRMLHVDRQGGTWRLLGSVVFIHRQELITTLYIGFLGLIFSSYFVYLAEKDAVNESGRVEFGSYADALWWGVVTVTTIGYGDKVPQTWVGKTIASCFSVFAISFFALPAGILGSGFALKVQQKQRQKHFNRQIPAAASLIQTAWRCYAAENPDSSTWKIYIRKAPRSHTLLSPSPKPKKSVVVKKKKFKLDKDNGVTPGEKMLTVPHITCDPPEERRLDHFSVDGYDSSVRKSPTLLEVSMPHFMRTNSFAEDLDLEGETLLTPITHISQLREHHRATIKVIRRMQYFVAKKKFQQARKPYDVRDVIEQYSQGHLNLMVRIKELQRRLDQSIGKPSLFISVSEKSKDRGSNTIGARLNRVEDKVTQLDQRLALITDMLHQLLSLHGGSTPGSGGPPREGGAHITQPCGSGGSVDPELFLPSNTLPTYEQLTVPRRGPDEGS
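Assay system: CHO-K1 cells stably expressing KCNQ1. Medium: assay buffer for compound exposure, DMSO matched across wells. Timing: 37 °C overnight plating, 90-min dark dye load, 20-min compound pretreatment. Signal: kinetic FluxOR fluorescence, 10 s baseline plus 110 s post-stimulus.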
hERG protect: shields human hERG channel from block by proarrhythmic agents; Q12809; CHO-hERG, FluxOR thallium flux, dofetilide IC70 present; activation (rescue from dofetilide block), less the hit threshold, % at 10 µM; 310,000 tested, 0.51% active; AID 1511;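 active = activation above the mean of controls blocked by dofetilide plus 5 SD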;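 also: thallium influx through hERG after potassium depolarization seen as dye fluorescence rise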
Kir21 inh: blocks the mouse Kir2.1 inward-rectifier potassium channel; P35561; HEK293-Kir2.1, FluxOR thallium flux fluorescence; active compounds read low; B-score at 10 µM; 310,000 tested, 0.85% active;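 active = fluorescence ratio B-score at or below minus 3 SD of library scores, with starting-brightness B-score within 2 SD, cut at about -4.2 in these data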;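 also: channel flux triggered by added potassium and thallium sulfate stimulus; B-score of peak minus minimum fluorescence over baseline after thallium stimulus; more negative B-score means stronger Kir2.1 block with less thallium influx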
KCNQ1 inh: blocks the human KCNQ1 potassium channel. CHO-K1 KCNQ1, FluxOR thallium flux fluorescence; active compounds read high. B-score at 10 µM. 310,000 tested, 1.3% active. AID 2642;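 active = compounds whose thallium flux B-score, printed positive for inhibition, exceeds three library SD while starting fluorescence stays within three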;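 also: channel opened by potassium depolarization with thallium stimulus after 20 min compound exposure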
KCNK3 inh conf: human KCNK3 channel inhibition, confirmation assay; shares compounds with KCNK3 inh; CHO-KCNK3 thallium flux, FluxOR fluorescence; 0% buffer, 100% carvedilol maximal block; ratio percent of control, % at 10 µM; 2,400 tested, 99% active; AID 651638;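 active = ratio percent of control, averaged over triplicates, above buffer control mean plus 5 SD, cut at about 64% in these data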;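 also: ratio is the fluorescence rise from min to max over baseline after thallium stimulus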
KCNK3 uninduced: counter-screen for KCNK3 inhibitors: effect in non-induced cells | shares compounds with KCNK3 inh | non-induced KCNK3 parental cells, FluxOR thallium flux; active compounds read low | thallium flux ratio (lower = more inhibition) at 10 µM | 2,400 tested, 40% active | AID 651747;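 active = thallium flux ratio, averaged over three wells, more than 5 SD below the buffer control mean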;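 also: host cells are CHO cells without KCNK3 induction; ratio is peak minus trough fluorescence over baseline then normalized to buffer controls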
Numbers without * were called inactive; i = inactive; . = no result shown.

SMILES | KCNK3 inh | KCNK9 block | KCNQ1 pot | hERG protect | Kir21 inh | KCNQ1 inh | KCNK3 inh conf | KCNK3 uninduced
Cc1ccccc1NC1=C(Cl)C(=O)OC1OC(=O)c1ccccc1C (stereo not drawn) | -11.7* | i | i | -6.0 | -0.68 | i | 127.7* | 0.11*
Clc1ccccc1C(c1ccccc1)(c1ccccc1)n1ccnc1 | -11* | -17.9* | i | -14.2 | -0.68 | i | 129.3* | 0.133*
CC(C)(C)NC(=O)c1ccc(Sc2ccccc2)c([N+](=O)[O-])c1 | -9.03* | i | i | -8.9 | 1.39 | i | 119.0* | i
CC(Sc1nncn1C)C(=O)Nc1ccc(N2CCCCC2)cc1 (stereo not drawn) | i | . | . | . | . | . | . | .
Cc1ccc(OCCn2cc(C#N)c3ccccc32)cc1 | -9.5* | i | i | -6.5 | 1.05 | i | 100.7* | 0.152*
COc1cccc(/C=N/N2C(=O)CSC2=S)c1O | i | i | i | -6.9 | 0.43 | i | . | .
Cc1ccc(-n2c(C)cc(/C=N/Nc3ccc([N+](=O)[O-])cn3)c2C)cc1 | -12.5* | i | i | -3.5 | -0.22 | i | 0.0 | i
COCCOC(=O)C1=C(C)N=C2SCCC(=O)N2C1c1cccc(Br)c1 (stereo not drawn) | -9.26* | i | i | -14.5 | -1.99 | i | 111.7* | i
O=C(COC(=O)c1ccccc1-c1ccccc1[N+](=O)[O-])c1ccccc1 | -10.5* | i | i | -4.0 | 2.88 | i | 92.0* | i
CSc1ncccc1C(=O)NCc1nnc2ccccn12 | i | . | . | . | . | . | . | .
Clc1ccc(/C=C/c2nc3ccccc3[nH]2)cc1 | i | i | i | -7.2 | 1.18 | i | . | .
O=C(c1ccc(Cl)c(S(=O)(=O)N2CCCCCC2)c1)N1CCCCC1 | i | i | i | -9.1 | -0.6 | i | . | .
CCCN1C(=O)c2ccccc2NC1c1ccc(Br)cc1 (stereo not drawn) | i | i | i | -3.6 | -0.68 | i | . | .
Nc1ccc(CSc2ccc(Cl)cc2)c(Cl)c1 | i | . | . | . | . | . | . | .
CCCC[n+]1c(C)sc2cc(OC)ccc21 | i | i | i | -11.0 | -0.09 | i | . | .
CC(C)n1cc(-c2ccc(Cl)cc2)cc(C#N)c1=O | -10.2* | i | i | 0.3 | 3.15 | i | 106.7* | i
CN(C)CCNC(=O)c1csc(Nc2cccc3ccccc23)n1 | i | i | i | -3.5 | 0.29 | i | . | .
COc1ccc(/C=N/NC(=O)c2cc(-c3ccccc3OC)nc3ccccc23)cc1COC(C)=O | -11.4* | i | i | -9.6 | 1.94 | i | 97.3* | i
CCc1ccc(N=C2NC(=O)/C(=C/c3ccc(OCC(=O)O)cc3)S2)cc1 | i | i | i | -8.4 | 2.05 | i | . | .
CC(=O)C1=C(Nc2ccccc2)CC(C)(O)C(C(C)=O)C1c1ccccc1 (stereo not drawn) | -12.1* | i | i | -3.1 | 1.23 | i | 52.3* | i
COc1ccc(OC)c(C2NC(=O)N(C)C(C)=C2C(=O)OCc2ccccc2)c1 (stereo not drawn) | -9.28* | i | i | -10.9 | 1.25 | i | 140.7* | 0.105*
CC(C)n1ncc2c(C(=O)NCC(=O)Nc3ccccc3Br)cc(C3CC3)nc21 | i | . | . | . | . | . | . | .
CCCn1nc(C(=O)Nc2cc(OCC)c(N3CCOCC3)cc2OCC)c2ccccc2c1=O | i | . | . | . | . | . | . | .
COc1cc(CNCCSc2nnnn2C)cc(Br)c1OCc1ccccc1F | i | i | i | -13.8 | -0.09 | i | . | .
CCOc1ccc(CCNC(=O)c2ccc(CS(=O)Cc3ccc(Cl)cc3)o2)cc1 (stereo not drawn) | i | i | i | -9.1 | 0.35 | i | . | .
SMILES | KCNK3 inh | KCNK9 block | KCNQ1 pot | hERG protect | Kir21 inh | KCNQ1 inh | KCNK3 inh conf | KCNK3 uninduced
Cc1ccc(C(=O)CSc2cc(C)nc(SCC(=O)c3ccccc3)n2)cc1 | -9.02* | i | i | -8.4 | -0.44 | i | 112.3* | i
CCN(CC)C(=O)c1ccccc1NC(=O)CN1C(=O)c2ccccc2C1=O | i | i | i | -5.1 | 0 | i | . | .
Cc1nnc(NC(=O)c2sc3ccccc3c2Cl)s1 | i | i | i | -4.0 | -1.67 | i | . | .
Cc1ccc(NC(=S)N(CCN(C)C)C(C)c2ccco2)cc1C (stereo not drawn) | i | i | i | -5.6 | -0.16 | i | . | .
Cc1cc(/C=N/NC(=O)c2ccccn2)c(C)n1-c1cccc([N+](=O)[O-])c1 | -9.03* | i | i | -3.4 | 0.9 | i | 88.3* | i
Fc1ccc(CNC(=S)NCc2cccc(Cl)c2)cc1 | -9.43* | i | i | -20.4 | -4.37* | i | 113.3* | i
S=C(Nc1ccccc1)N1CCc2ccccc21 | i | i | i | -10.0 | 1.03 | i | . | .
c1ccc(-c2nc(NCCCn3ccnc3)c3ccccc3n2)cc1 | -11.4* | i | i | -30.9 | -1.01 | i | 100.0* | 0.148*
CC(C)=CC(=O)OCc1cc([N+](=O)[O-])cc2c1OCOC2 | i | i | i | -13.5 | -0.28 | i | . | .
CCN(Cc1ccccc1)C(=O)c1cc2c(=O)oc3ccc(C)cc3c2s1 | -8.89* | i | i | -20.4 | -0.16 | 6* | 111.0* | 0.123*
COc1cccc(C(=O)COc2cccc(NC(=O)c3ccco3)c2)c1 | -10.1* | -7.34* | i | -7.9 | -0.52 | i | 120.0* | 0.14*
CSc1nc(N2CCOCC2)c2c3c(sc2n1)CCCC3 | i | i | i | -4.5 | 0.01 | i | . | .
Oc1cnc2ccccc2c1CN1CCOCC1 | -8.95* | i | i | -1.5 | 0.83 | i | 81.7* | i
CCCc1ccc(S(=O)(=O)N2CCN(C(C)C(=O)NCc3ccccc3)CC2)cc1 (stereo not drawn) | i | . | . | . | . | . | . | .
Cc1cc(C(=O)CSc2n[nH]c(-c3ccccc3F)n2)c(C)n1Cc1cccs1 | -10.2* | i | i | -11.7 | -3.24 | i | 91.7* | i
N#Cc1nc(-c2ccco2)oc1N1CCN(c2ccccc2)CC1 | -10.6* | i | i | -5.0 | -0.09 | i | 119.0* | i
